TAAR1 agonist: agonists of human TAAR1. Q96RJ0. CHO RD-HGA16 TAAR1, Fluo-8 calcium fluorescence; vehicle wells 0%, saturating PEA agonist 100%. activation, % at 3 µM. hit rate 0.99% among 360,000. AID 624467;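 active = activation above the mean activation of all test compounds in the run plus 3 SD, cut at about 38% in these data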
Target sequence (Q96RJ0 whole entry, looked up): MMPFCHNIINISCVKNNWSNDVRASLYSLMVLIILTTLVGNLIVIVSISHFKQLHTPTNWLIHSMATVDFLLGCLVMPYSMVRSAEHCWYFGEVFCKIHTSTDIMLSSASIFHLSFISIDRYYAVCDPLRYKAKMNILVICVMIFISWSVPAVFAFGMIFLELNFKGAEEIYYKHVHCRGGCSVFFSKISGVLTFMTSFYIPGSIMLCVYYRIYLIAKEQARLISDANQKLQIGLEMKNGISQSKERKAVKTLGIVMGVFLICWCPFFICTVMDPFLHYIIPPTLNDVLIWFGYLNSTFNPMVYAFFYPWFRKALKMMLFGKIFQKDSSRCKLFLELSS
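test system = CHO RD-HGA16 cells carrying human TAAR1 plus Gα16 | schedule = 17-24 h seeding, 75 min 37 °C dye, 30 min RT | compound dosing = 3 µM single concentration | control set = DMSO and PEA EC100 | replicates = n 1 | signal = Fluo-8 fluorescence, 5 s baseline then 140 s kinetic read | measure = percent activation vs PEA EC100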
GPR7 antag: blocks human GPR7 receptor signaling; GPR7-expressing cells, fluorescence antagonist assay; inhibition, % at 4.4 µM; hit rate 1.1% among 290,000; AID 1861; P48145; in the data active = inhibition above about 16%, passing the limit was not always enough;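 also: cells stimulated with the agonist NPW; 0% = agonist with vehicle and 100% = vehicle without agonist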
Target sequence (P48145 whole entry, looked up): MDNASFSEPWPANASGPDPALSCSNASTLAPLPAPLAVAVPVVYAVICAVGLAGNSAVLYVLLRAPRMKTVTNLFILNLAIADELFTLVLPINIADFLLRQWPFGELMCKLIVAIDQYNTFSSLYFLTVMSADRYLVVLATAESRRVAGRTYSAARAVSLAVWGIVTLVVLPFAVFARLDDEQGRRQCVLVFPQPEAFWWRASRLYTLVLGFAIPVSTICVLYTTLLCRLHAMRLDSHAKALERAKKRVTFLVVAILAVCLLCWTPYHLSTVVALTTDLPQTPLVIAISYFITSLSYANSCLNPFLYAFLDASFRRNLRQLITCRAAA
OX1R antag-1: blocks the human orexin 1 receptor; O43613; OX1R-expressing cells, FRET antagonist read-out; inhibition, % at 6.6 µM; hit rate 1.8% among 330,000; in the data active = inhibition mostly above about 38%, no sharp cut-off; inactive = mostly below about 40%;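 also: 0% = agonist challenge alone and 100% = reference antagonist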
TAAR1 antagonist: antagonists of human TAAR1; CHO RD-HGA16 TAAR1, Fluo-8 calcium fluorescence, antagonist; Q96RJ0; inhibition, % at 3 µM; hit rate 1.5% among 360,000; AID 624466;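 active = inhibition above a per-plate cutoff, the mean inhibition of test compounds on that plate plus 3 SD, cut at about 49% in these data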;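 also: 0% = DMSO plus EC80 beta-PEA response and 100% = DMSO alone without agonist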
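Test system – hTAAR1-expressing CHO RD-HGA16 cells, Gα16-coupled · Also added – β-PEA at EC80 concentration, post-compound challenge · Compound – 3 µM, single point · Incubation – dye loading 75 min at 37 °C, then 30 min room temperature · Measured by – Fluo-8 intracellular calcium dye fluorescence, real-time kinetic reads · Benchmarks – vehicle and agonist controls · Replicates – singlicate, one well per test compound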
CHO parental Ca: counter-screen: ATP calcium response change in parental CHO cells | inhibition, % at 5.6 µM | hit rate 0.63% among 330,000 | AID 463079 | parental CHO-K1, ATP-induced calcium, Fluo-8 fluorescence;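 active = inhibition above that plate's mean sample inhibition plus 3 SD, cut at about 26% in these data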;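 also: 0% = ATP-challenged DMSO wells and 100% = DMSO wells without ATP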
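Test system: untransfected parental CHO cell line; also added: ATP stimulus; dosing: 5.6 µM, single dose; signal: calcium-sensitive Fluo-8 fluorescence; measure: percent inhibition of ATP-evoked calcium rise, normalized to controls; benchmarks: low control ATP plus DMSO, high control DMSO only; replication: one well per compound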
OX1R antag-2: human HCRTR1 antagonism. CHO/OX1R cells, Fluo-8 calcium fluorescence, orexin A. O43613. hit rate 0.43% among 330,000. AID 434989. inhibition, % at 5 µM;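 active = inhibition above its plate's threshold, mean inhibition of all tested compounds on the plate plus 3 SD, cut at about 37% in these data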;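 also: 0% = orexin A challenge wells and 100% = SB-334867-A antagonist wells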
OX1R Ca confirm: OX1R (human) antagonism, confirmed; shares compounds with OX1R antag-2; CHO/OX1R cells, orexin A calcium Fluo-8 fluorescence; hit rate 38% among 1,100; inhibition, % at 5 µM; in the data active = inhibition above about 29%;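 also: 0% = agonist challenge alone and 100% = reference antagonist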
CHO Ca counter: counter-screen: parental CHO calcium response change, triplicate; AID 492965; shares compounds with OX1R antag-2; hit rate 9.3% among 1,100; inhibition, % at 5.6 µM; parental CHO-K1, ATP-induced calcium, Fluo-8 fluorescence;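 active = inhibition above a per-plate limit, the mean inhibition of that plate's test compounds plus 3 SD, cut at about 25% in these data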;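 also: 0% = ATP challenge with DMSO and 100% = DMSO without ATP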
The depositor's hits bear a star. Hits are enriched below; roughly 4.6% of the tested compounds scored in any of these assays.

`CC(Oc1ccc(Br)cc1Cl)C(=O)Nc1ccncc1` (centres undefined) gave TAAR1 agonist 5, GPR7 antag -4, OX1R antag-1 5, TAAR1 antagonist 23, CHO parental Ca 25, OX1R antag-2 31, OX1R Ca confirm 33* and CHO Ca counter 14.
Cc1ccc(OCCC(=O)N(CCC(C)C)c2c(N)n(Cc3ccccc3)c(=O)[nH]c2=O)cc1 was read as OX1R antag-1 26, CHO parental Ca -13, OX1R antag-2 37, OX1R Ca confirm -5 and CHO Ca counter -11.
For O=C(NNC(=S)NCc1ccccc1)c1cccc([N+](=O)[O-])c1 the results were TAAR1 agonist 1, GPR7 antag -4, OX1R antag-1 24, TAAR1 antagonist -25, CHO parental Ca -1 and OX1R antag-2 -7.
For NS(=O)(=O)c1ccc(CCNC(=O)COC(=O)CCc2c[nH]c3ccccc23)cc1 the results were TAAR1 agonist 17, OX1R antag-1 12, TAAR1 antagonist -6, CHO parental Ca -9, OX1R antag-2 32, OX1R Ca confirm 15 and CHO Ca counter -8.
`CCC(NC(=O)c1cc(COc2cc(C)c(Cl)c(C)c2)on1)c1ccncc1` (centres undefined) gave TAAR1 agonist 43*, GPR7 antag 17, OX1R antag-1 17, TAAR1 antagonist 35, CHO parental Ca 17, OX1R antag-2 42*, OX1R Ca confirm 27 and CHO Ca counter 7.
Cc1noc(C)c1COc1ccc(C(=O)OCC(=O)N2CC(=O)Nc3ccccc32)cc1 was read as TAAR1 agonist 9, GPR7 antag -5, OX1R antag-1 35, TAAR1 antagonist 5, CHO parental Ca -2, OX1R antag-2 82*, OX1R Ca confirm 76* and CHO Ca counter -7.
For Cc1ccc(NC(=O)C2=C(c3ccccc3)S(=O)(=O)CCS2(=O)=O)cc1 the results were TAAR1 agonist 6, GPR7 antag 34*, OX1R antag-1 25, TAAR1 antagonist 18, CHO parental Ca 22, OX1R antag-2 35, OX1R Ca confirm 43* and CHO Ca counter 22.
`Cc1ccc(C(Sc2ccccc2)C(Cn2cncn2)C(=O)c2ccccc2)cc1` (centres undefined) gave TAAR1 agonist 16, GPR7 antag -1, OX1R antag-1 34, TAAR1 antagonist 7, CHO parental Ca -34 and OX1R antag-2 -28.
For COCc1cc(N2CCN(C(=O)OC(C)(C)C)C[C@H]2C)ccc1Br the results were TAAR1 agonist -2 and TAAR1 antagonist -12.
Screening CCN=C1S/C(=C\c2ccc(N3CCOCC3)cc2C)C(=O)N1CC returned TAAR1 agonist 3, GPR7 antag -11, OX1R antag-1 17, TAAR1 antagonist 12, CHO parental Ca -8 and OX1R antag-2 -9.
For Cc1c(NC(=O)c2cccc(-c3cc4ccccc4oc3=O)c2)cccc1-c1nc2ncccc2o1 the results were TAAR1 agonist 10, GPR7 antag -7, OX1R antag-1 67, TAAR1 antagonist 43, CHO parental Ca -19, OX1R antag-2 32, OX1R Ca confirm 24 and CHO Ca counter -16.
`C/C(=N\Nc1cccc2cccnc12)c1ccccc1O` gave TAAR1 agonist 11, GPR7 antag -3, OX1R antag-1 35, TAAR1 antagonist 4, CHO parental Ca -17 and OX1R antag-2 -18.
Screening O=C(CNc1cccc(S(=O)(=O)N2CCCC2)c1)Nc1ccc(C(F)(F)F)cc1 returned TAAR1 agonist 19, OX1R antag-1 20, TAAR1 antagonist 18, CHO parental Ca 20, OX1R antag-2 25, OX1R Ca confirm 4 and CHO Ca counter 12.
O=C1c2ccccc2-c2n[nH]c(=O)c3ccc(N4CCCCC4)c1c23 was read as TAAR1 agonist -1, GPR7 antag -11, OX1R antag-1 85, TAAR1 antagonist 6, CHO parental Ca -26, OX1R antag-2 26, OX1R Ca confirm 14 and CHO Ca counter 14.
Screening CCOC(=O)[C@]12CCCC=C1N(CCC1=CCCCC1)C(=O)[C@H](CC(=O)NCC1CCCCC1)C2 returned TAAR1 agonist 1 and TAAR1 antagonist -5.
Cn1cnnc1SCC(=O)Nc1nc(-c2ccccc2)cs1 was read as TAAR1 agonist 5, GPR7 antag 3, OX1R antag-1 45, TAAR1 antagonist 9, CHO parental Ca -11, OX1R antag-2 42*, OX1R Ca confirm 32* and CHO Ca counter 2.
`Nn1cnnc1N/N=C/c1cccc(Cl)c1Cl` gave TAAR1 agonist 4, GPR7 antag -17 and TAAR1 antagonist -6.
`COc1ccc(C(C)=O)c2c(O)cccc12` gave TAAR1 agonist 4, GPR7 antag -14, OX1R antag-1 61, TAAR1 antagonist -4, CHO parental Ca -8, OX1R antag-2 32, OX1R Ca confirm 14 and CHO Ca counter -4.
C[C@H]1CN([C@@H](C)CO)C(=O)c2cc(Br)cnc2O[C@H]1CN(C)C(=O)C1CCC1 was read as TAAR1 agonist 7 and TAAR1 antagonist -24.
For Cc1cccc(N(C)S(=O)(=O)c2cccc3nsnc23)c1 the results were TAAR1 agonist -3, GPR7 antag -10, OX1R antag-1 27, TAAR1 antagonist 9, CHO parental Ca -14 and OX1R antag-2 -23.
For COc1ccc(CN2CCN(C(=O)c3ccccc3C(=O)c3ccccc3)CC2)cc1F the results were TAAR1 agonist -1 and TAAR1 antagonist -3.
Screening COc1ccccc1NC(=O)Nc1nc(CC(=O)NCc2ccccn2)cs1 returned TAAR1 agonist 10, OX1R antag-1 5, TAAR1 antagonist 45, CHO parental Ca -24 and OX1R antag-2 -28.
`Cc1ccc(C(=O)OCn2ncc(Cl)c(Cl)c2=O)cc1` gave TAAR1 agonist 11, GPR7 antag 7, OX1R antag-1 15, TAAR1 antagonist 20, CHO parental Ca 21, OX1R antag-2 30, OX1R Ca confirm 73* and CHO Ca counter 20.
For Cc1ccc(Nc2nc3ccccc3nc2Nc2c(C)n(C)n(-c3ccccc3)c2=O)cc1 the results were TAAR1 agonist 0, GPR7 antag -4, OX1R antag-1 14, TAAR1 antagonist 4, CHO parental Ca -3, OX1R antag-2 57*, OX1R Ca confirm 3 and CHO Ca counter 4.
For COC(=O)[C@]12C[C@H](CC(=O)N3CCC(c4ccccc4)CC3)C(=O)N(CCc3ccc(OC)c(OC)c3)C1=C[C@H](C(C)(C)C)O[C@@H]2C the results were TAAR1 agonist -1 and TAAR1 antagonist -20.

High-throughput results as filed in PubChem.
